Reference: ChEMBL document CHEMBL2057170, “Synthesis and binding properties of new selective ligands for the nucleobase opposite the AP site” (Bioorg Med Chem, 2012)

Experiments:
Assay type in all cases: nucleic-acid assay
[1] = system: Nucleic Acid; assay: Binding affinity to DNA 5'-d GCG TAC AP CAT GCG-3' 3'-d CGC ATG T GTA CGC-5' assessed as melting temperature pretreated for 5 mins in presence of 100 mM NaCl
Procedure, shortened: (§1)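 UV thermal denaturation at 260 nm used 4 µM duplex (AP = THF) with or without 20 µM ligand in 10 mM HEPES-NaOH pH 7.0, 100 mM NaCl. Samples were preheated 5 min at 80 °C, then slowly cooled. Melts ran 20–80 °C at 1 °C/min. Tm came from non-linear fitting; ΔTm = Tm(+) − Tm(−).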

[2] = system: Nucleic Acid; assay: Binding affinity to DNA 5'-d GCG TAC AP CAT GCG-3' 3'-d CGC ATG A GTA CGC-5' assessed as melting temperature pretreated for 5 mins in presence of 100 mM NaCl; procedure, shortened: as §1
[3] = system: Nucleic Acid; assay: Binding affinity to DNA 5'-d GCG TAC AP CAT GCG-3' 3'-d CGC ATG C GTA CGC-5' assessed as equilibrium association constant by SPR analysis in presence of 50 mM NaCl
Procedure, shortened: (§2)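 SPR on BIACORE3000. Hairpin duplexes carrying the AP site (THF) opposite X were 5'-biotin-labelled and immobilized in HBS-N (pH 7.4, 150 mM NaCl). Binding was run in 10 mM HEPES-NaOH pH 7.0 with 50 mM NaCl at 25 °C. Ligand 0.05–2.00 µM was injected at 20 µl/min for 300 s, then 120 s dissociation. Ka came from steady-state affinity analysis with a one-site fit.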

[4] = system: Nucleic Acid; assay: Binding affinity to DNA 5'-d GCG TAC AP CAT GCG-3' 3'-d CGC ATG T GTA CGC-5' assessed as equilibrium association constant by SPR analysis in presence of 50 mM NaCl; procedure, shortened: as §2
[5] = system: Nucleic Acid; assay: Binding affinity to DNA 5'-d GCG TAC AP CAT GCG-3' 3'-d CGC ATG A GTA CGC-5' assessed as equilibrium association constant by SPR analysis in presence of 50 mM NaCl; procedure, shortened: as §2
[6] = system: Nucleic Acid; assay: Binding affinity to DNA 5'-d GCG TAC AP CAT GCG-3' 3'-d CGC ATG G GTA CGC-5' assessed as equilibrium association constant by SPR analysis in presence of 50 mM NaCl; procedure, shortened: as §2
[7] = system: Nucleic Acid; assay: Binding affinity to DNA 5'-d GCG TAC AP CAT GCG-3' 3'-d CGC ATG C GTA CGC-5' assessed as melting temperature pretreated for 5 mins in presence of 100 mM NaCl; procedure, shortened: as §1
[8] = system: Nucleic Acid; assay: Binding affinity to DNA 5'-d GCG TAC AP CAT GCG-3' 3'-d CGC ATG G GTA CGC-5' assessed as melting temperature pretreated for 5 mins in presence of 100 mM NaCl; procedure, shortened: as §1
[9] = system: Nucleic Acid; assay: Binding affinity to DNA 5'-d GCG TAC AP CAT GCG-3' 3'-d CGC ATG T GTA CGC-5' assessed as melting temperature pretreated for 5 mins in presence of 50 mM NaCl
Procedure, shortened: (§3)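 UV thermal denaturation at 260 nm used 4 µM duplex (AP = THF) with or without 20 µM ligand in 10 mM HEPES-NaOH pH 7.0, 50 mM NaCl. Samples were preheated 5 min at 80 °C, then slowly cooled. Melts ran 20–80 °C at 1 °C/min. Tm came from non-linear fitting; ΔTm = Tm(+) − Tm(−).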

[10] = system: Nucleic Acid; assay: Binding affinity to DNA 5'-d GCG TAC AP CAT GCG-3' 3'-d CGC ATG A GTA CGC-5' assessed as melting temperature pretreated for 5 mins in presence of 50 mM NaCl; procedure, shortened: as §3
[11] = system: Nucleic Acid; assay: Binding affinity to DNA 5'-d GCG TAC AP CAT GCG-3' 3'-d CGC ATG C GTA CGC-5' assessed as melting temperature pretreated for 5 mins in presence of 50 mM NaCl; procedure, shortened: as §3
[12] = system: Nucleic Acid; assay: Binding affinity to DNA 5'-d GCG TAC AP CAT GCG-3' 3'-d CGC ATG G GTA CGC-5' assessed as melting temperature pretreated for 5 mins in presence of 50 mM NaCl; procedure, shortened: as §3

Row | Tm [1] [°C] | Tm [2] [°C] | Ka [3] [×10⁶ /M] | Ka [4] [×10⁶ /M] | Ka [5] [×10⁶ /M] | Ka [6] [×10⁶ /M] | Tm [7] [°C] | Tm [8] [°C] | Tm [9] [°C] | Tm [10] [°C] | Tm [11] [°C] | Tm [12] [°C] | Compound
1 | 38.1 | 40.4 | 6.3 | 0.08 | 0.016 | 0.047 | 40.8 | 40.9 | – | – | – | – | NCCCNCCCNCCCn1cnc2c(=O)[nH]c(N)nc21
2 | 43.7 | 40.4 | 0.01 | 3.9 | 0.057 | 0.087 | 34.6 | 40.8 | – | – | – | – | NCCCNCCCNCCCn1cnc2c(N)ncnc21

The remaining lines, values behind:

Row | Compound | Tm [1] [°C] | Tm [2] [°C] | Ka [3] [×10⁶ /M] | Ka [4] [×10⁶ /M] | Ka [5] [×10⁶ /M] | Ka [6] [×10⁶ /M] | Tm [7] [°C] | Tm [8] [°C] | Tm [9] [°C] | Tm [10] [°C] | Tm [11] [°C] | Tm [12] [°C]
3 | NCCCNCCCNCCCn1ccc(=O)[nH]c1=O | – | – | 0.022 | 0.027 | 0.045 | 0.001 | – | – | 33.9 | 39.1 | 32.1 | 36.4
4 | NCCCNCCCNCCCn1ccc(N)nc1=O | – | – | 0.002 | 0.001 | 0.002 | 0.039 | – | – | 32.4 | 35.2 | 32.6 | 40.5
5 | Cc1cn(CCCNCCCNCCCN)c(=O)[nH]c1=O | – | – | 0.063 | 0.053 | 0.222 | 0.043 | – | – | 35.5 | 39.2 | 33.8 | 37.8
6 | NCCCNCCCN | – | – | – | < 0.001 | – | – | – | – | – | – | – | –
